According to ChEMBL document CHEMBL2321843, “Opioid peptidomimetics: leads for the design of bioavailable mixed efficacy μ opioid receptor (MOR) agonist/δ opioid receptor (DOR) antagonist ligands” (J Med Chem, 2013):
Calls of active or inactive are those of the source.

How the values were obtained:
Mus musculus [1] = assay: Antinociceptive activity in C57BL/6 mouse assessed as increase in duration of maximal activity at 10 mg/kg, ip by warm water tail withdrawal assay; format: functional, organism-based; set-up: dose 10 mg/kg
Method in brief: (§1)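 Male C57BL/6 mice given a single ip dose of 10 mg/kg. Tail-withdrawal latency (50 °C water, 20 s cutoff) measured at varying times after dosing to build a time course.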

Mus musculus [2] = assay: Antinociceptive activity in C57BL/6 mouse assessed as tail withdrawal latency at 3.2 to 32 mg/kg, ip after 30 mins by warm water tail withdrawal assay in presence of opioid antagonist naltrexone; format: functional, organism-based
Method in brief: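 Male C57BL/6 mice pretreated ip with naltrexone 1 mg/kg, 30 min before testing. Cumulative ip dosing to totals of 3.2, 10 and 32 mg/kg at 30 min intervals, with latency read 30 min after each injection. Tail tip immersed in 50 °C water, 20 s cutoff.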

Mus musculus [3] = assay: Antinociceptive activity in ip dosed C57BL/6 mouse assessed as tail withdrawal latency after 30 mins by warm water tail withdrawal assay; format: functional
Mus musculus [4] = assay: Antinociceptive activity in C57BL/6 mouse assessed as duration of maximal activity at 10 mg/kg, ip by warm water tail withdrawal assay; format: functional; conditions: route intraperitoneal; method in brief: as §1
[5] = target: Mu-type opioid receptor (Rattus norvegicus) (UniProt P33535); assay: Agonist activity at rat MOR expressed in rat C6 cells assessed as stimulation of [35S]GTPgammaS binding at 10 uM after 1 hr by liquid scintillation counting analysis relative to DAMGO; format: functional, cell-based
Sequence of Mu-type opioid receptor (Rattus norvegicus) (P33535 whole entry): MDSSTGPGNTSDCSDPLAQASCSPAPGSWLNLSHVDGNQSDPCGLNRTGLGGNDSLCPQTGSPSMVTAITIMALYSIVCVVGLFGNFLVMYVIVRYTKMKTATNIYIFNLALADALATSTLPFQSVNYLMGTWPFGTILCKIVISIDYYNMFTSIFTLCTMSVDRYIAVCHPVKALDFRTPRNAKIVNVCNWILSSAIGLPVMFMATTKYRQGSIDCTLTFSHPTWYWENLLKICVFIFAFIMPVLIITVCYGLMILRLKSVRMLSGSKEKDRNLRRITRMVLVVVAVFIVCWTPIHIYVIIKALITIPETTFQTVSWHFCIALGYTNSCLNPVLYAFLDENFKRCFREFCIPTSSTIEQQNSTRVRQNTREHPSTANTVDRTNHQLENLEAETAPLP

[6] = target: Delta-type opioid receptor (Rattus norvegicus) (UniProt P33533); conditions: C6
Sequence of Delta-type opioid receptor (Rattus norvegicus) (P33533 whole entry): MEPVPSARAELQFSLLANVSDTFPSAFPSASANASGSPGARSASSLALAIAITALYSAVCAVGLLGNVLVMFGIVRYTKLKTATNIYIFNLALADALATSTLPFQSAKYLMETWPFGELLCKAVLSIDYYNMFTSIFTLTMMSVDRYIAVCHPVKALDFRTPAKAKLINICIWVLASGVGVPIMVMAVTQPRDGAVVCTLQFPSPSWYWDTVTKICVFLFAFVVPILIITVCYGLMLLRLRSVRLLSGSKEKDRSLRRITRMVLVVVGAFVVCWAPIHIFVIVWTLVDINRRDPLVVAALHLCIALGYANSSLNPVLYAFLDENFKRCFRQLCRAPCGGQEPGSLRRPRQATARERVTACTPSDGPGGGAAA

[7] = target: T1, Delta-type opioid receptor (Rattus norvegicus, UniProt P33533); assay: Agonist activity at rat DOR expressed in rat C6 cells assessed as stimulation of [35S]GTPgammaS binding after 1 hr by liquid scintillation counting analysis; format: functional, cell-based
T1 sequence (P33533 whole entry): as above

[8] = target: T1, Delta-type opioid receptor; assay: Displacement of [3H]diprenorphine from rat DOR expressed in rat C6 cells after 1 hr by liquid scintillation counting analysis; format: cell-based
[9] = target: T2, Kappa-type opioid receptor (Homo sapiens, UniProt P41145); format: cell-based, CHO
T2 sequence (P41145 whole entry): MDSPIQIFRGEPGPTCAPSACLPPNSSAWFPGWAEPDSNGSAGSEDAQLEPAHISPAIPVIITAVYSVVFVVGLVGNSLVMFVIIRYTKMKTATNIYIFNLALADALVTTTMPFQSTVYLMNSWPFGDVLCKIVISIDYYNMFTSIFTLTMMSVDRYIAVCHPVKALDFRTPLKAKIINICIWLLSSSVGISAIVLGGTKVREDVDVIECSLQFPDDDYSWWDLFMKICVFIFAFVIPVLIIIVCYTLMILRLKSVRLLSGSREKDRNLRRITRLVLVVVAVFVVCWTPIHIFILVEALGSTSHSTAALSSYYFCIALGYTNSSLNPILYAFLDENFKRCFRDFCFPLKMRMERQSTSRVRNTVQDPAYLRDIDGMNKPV

[10] = target: T2, Kappa-type opioid receptor; format: functional, cell-based, CHO
Mu-type opioid receptor [11] = target: T3, Mu-type opioid receptor (Rattus norvegicus, UniProt P33535); assay: Displacement of [3H]diprenorphine from rat MOR expressed in rat C6 cells after 1 hr by liquid scintillation counting analysis; format: cell-based
T3 sequence (P33535 whole entry): as the sequence (P33535 whole entry) above

Mu-type opioid receptor [12] = target: T3, Mu-type opioid receptor; assay: Agonist activity at rat MOR expressed in rat C6 cells assessed as stimulation of [35S]GTPgammaS binding after 1 hr by liquid scintillation counting analysis; format: functional, cell-based
[13] = target: T2, Kappa-type opioid receptor; conditions: CHO, 10 uM
[14] = target: Delta-type opioid receptor (Rattus norvegicus) (UniProt P33533); assay: Agonist activity at rat DOR expressed in rat C6 cells assessed as stimulation of [35S]GTPgammaS binding at 10 uM after 1 hr by liquid scintillation counting analysis relative to DPDPE; format: functional, cell-based

SMILES | Emax [5] [%] | EC50 [7] | Ki [8] [nM] | Ki [9] [nM] | EC50 ([10]; cho) | further results
CN1CC[C@]23c4c5ccc(O)c4O[C@H]2[C@@H](O)C=C[C@H]3[C@H]1C5 |  |  |  |  |  | Activity (Mus musculus [1]): Active
Cc1cc(O)cc(C)c1C[C@H](N)C(=O)N[C@@H]1CCNc2ccc(Cc3ccccc3)cc21 |  |  |  |  |  | Activity (Mus musculus [2]): inactive; Activity (Mus musculus [3]): Dose-dependent effect; ED50 (Mus musculus [3]; C57BL/6, Tail, 0.5 h): 3 mg/kg; Time (Mus musculus [4]): 60 min
Cc1cc(O)cc(C)c1C[C@H](N)C(=O)N[C@@H]1CCNc2ccc(Cc3ccc4ccccc4c3)cc21 | 96 | Not Active | 10 | 54 | Not Active | Ke [6]: 34.3 nM
Cc1cc(O)cc(C)c1C[C@H](N)C(=O)N[C@@H]1CCNc2ccc(CCc3ccccc3)cc21 | 45 | Not Active |  |  | Not Active | 
Cc1cc(O)cc(C)c1C[C@H](N)C(=O)N[C@@H]1CCNc2ccc(CC3Cc4ccccc4C3)cc21 | 86 | Not Active | 4.1 | 1.2 |  | Ki (Mu-type opioid receptor [11]): 0.16 nM; EC50 (Mu-type opioid receptor [12]): 0.24 nM; Emax [13]: 38%; EC50 ([10]; read-out: EC50): 68 nM
Cc1cc(O)cc(C)c1C[C@H](N)C(=O)N[C@@H]1CCNc2ccc(Cc3cccc4ccccc34)cc21 | 93 |  |  |  | Not Active | Emax [14]: 15%
